From PubChem
OX1R antag-1 = OX1R (HCRTR1) antagonists, primary screen, fluorescence, CHO/OX1R cells, Fluo-8 calcium, orexin A. Orexin/Hypocretin receptor type 1 (Homo sapiens), O43613. Fluo-8 calcium fluorescence. inhibition, % at 5 µM. hit rate 0.43% among 330,000. AID 434989, 2010;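 active = inhibition above its plate's threshold, mean inhibition of all tested compounds on the plate plus 3 SD, cut at about 37% in these data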
OX1R antag-2 = antagonists of human orexin 1 receptor (OX1R); Orexin/Hypocretin receptor type 1 (Homo sapiens), O43613; OX1R-expressing cells, FRET antagonist read-out; inhibition, % at 6.6 µM; hit rate 1.8% among 330,000; in the data active = inhibition mostly above about 38%, no sharp cut-off; inactive = mostly below about 40%
GalR3 antag = GalR3 antagonists in HEK293 cells, primary screen, cell-based, fluorescence readout; HEK293 GalR3-CNG cAMP membrane potential fluorescence; galR3 body fused to GalR1 C-terminus; hit rate 0.44% among 360,000; inhibition, % at 3 µM; Galanin receptor type 3 (Homo sapiens), O60755;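 active = inhibition above the screen-wide average plus 3 SD, cut at about 13% in these data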;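 also: forskolin and galanin both at EC90 stimulate the cells; cAMP rise reported by CNG channel membrane potential dye signal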
Target sequence (O60755 1-299 limits assumed): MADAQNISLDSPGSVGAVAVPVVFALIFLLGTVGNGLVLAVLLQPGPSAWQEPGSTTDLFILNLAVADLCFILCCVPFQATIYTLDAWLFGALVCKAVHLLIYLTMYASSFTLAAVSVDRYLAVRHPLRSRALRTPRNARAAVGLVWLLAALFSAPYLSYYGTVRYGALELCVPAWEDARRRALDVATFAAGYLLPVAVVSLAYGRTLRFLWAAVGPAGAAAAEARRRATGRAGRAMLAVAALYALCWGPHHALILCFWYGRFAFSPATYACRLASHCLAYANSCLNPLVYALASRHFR
CHO parental Ca = ATP-evoked calcium signal inhibitors, parental CHO, primary screen, counter-screen for OX1R antagonist project, cell-based, fluorescence, Fluo-8 calcium dye; parental CHO-K1, ATP-induced calcium, Fluo-8 fluorescence; hit rate 0.63% among 330,000; AID 463079, 2010; inhibition, % at 5.6 µM;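 active = inhibition above that plate's mean sample inhibition plus 3 SD, cut at about 26% in these data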
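Assay system – parental CHO cells · Reagent – ATP stimulus · Detection – intracellular calcium via Fluo-8 no-wash fluorescent dye · Evaluation – percent inhibition of ATP-evoked calcium rise, normalized to controls · Controls – ATP wells versus no-ATP DMSO wells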
GPR7 antagonist = GPR7 receptor antagonists, primary screen, cell-based, fluorescence, single concentration. Neuropeptides B/W receptor type 1 (Homo sapiens), P48145. GPR7-expressing cells, fluorescence antagonist assay. inhibition, % at 4.4 µM. hit rate 1.1% among 290,000; in the data active = inhibition above about 16%, passing the limit was not always enough;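 also: cells stimulated with the agonist NPW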
Target sequence (P48145 whole entry, looked up): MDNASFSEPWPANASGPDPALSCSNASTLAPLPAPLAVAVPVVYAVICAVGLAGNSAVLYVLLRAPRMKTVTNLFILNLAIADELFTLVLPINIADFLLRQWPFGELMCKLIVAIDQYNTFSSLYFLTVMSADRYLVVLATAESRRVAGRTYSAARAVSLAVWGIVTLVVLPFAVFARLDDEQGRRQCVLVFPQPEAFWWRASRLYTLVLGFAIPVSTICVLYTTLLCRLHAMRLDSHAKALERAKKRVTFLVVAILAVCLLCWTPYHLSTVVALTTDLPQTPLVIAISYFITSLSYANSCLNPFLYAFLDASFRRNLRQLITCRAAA
GalR3 antag conf = GalR3 antagonist hit confirmation, cell-based, fluorescence, triplicate. shares compounds with GalR3 antag. HEK293 GalR3 CNG cAMP biosensor, membrane potential fluorescence; galR3 fused to GalR1 carboxy tail; challenged with forskolin and galanin at EC90. inhibition, % at 3 µM. hit rate 59% among 1,600;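 active = inhibition above the primary screen's cutoff, the mean inhibition of all screened compounds plus 3 SD, cut at about 13% in these data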
CNG parental = nonspecific cAMP agonists in parental HEK-CNG cells, counter-screen for GalR3 antagonist project, cell-based, fluorescence, high throughput | AID 652268, 2013 | activation, % at 3 µM | HEK293-CNG parental cells, cAMP membrane potential fluorescence; normalised: DMSO wells 0%, forskolin wells 100% | hit rate 10% among 1,600 | shares compounds with GalR3 antag; in the data active = activation above about 1.3%
Numbers stand for hits; i = inactive; nt = no result given. A selection: hits, their analogues and other compounds. The true share with any hit is near 3.1%.

SMILES	OX1R antag-1	OX1R antag-2	GalR3 antag	CHO parental Ca	GPR7 antagonist	GalR3 antag conf	CNG parental
Cc1ccc(NC(=O)CNc2ccc(Cl)c(Cl)c2)cc1S(=O)(=O)N(C)C	i	i	45	i	i	90	i
NC(=O)c1ccc(N2CCN(S(=O)(=O)c3cccs3)CC2)c([N+](=O)[O-])c1	56	i	101	46	nt	102	i
O=C(C1CC1)N1CCc2cc(S(=O)(=O)NCCCN3CCCCC3)ccc21	i	i	i	i	i	nt	nt
Cc1ccc(S(=O)(=O)N2CCCCC2)cc1NC(=O)CSc1ncnc2ccccc12	i	i	i	i	i	nt	nt
Cc1cccc(Nc2nc(NCc3ccco3)c3ccccc3n2)c1	i	i	45	74	i	54	8.7
CCCCN(C)C(=O)c1cc2cc([N+](=O)[O-])cc(OC)c2oc1=O	i	i	22	i	i	i	i
COc1ccc([N+](=O)[O-])c2c(=O)ccoc12	i	i	i	i	i	nt	nt
CCCN(CC(=O)Nc1ccc(Cl)cc1Cl)Cc1cc(=O)n2ccsc2n1	i	i	17	i	i	24	i
Cc1ccc(NS(=O)(=O)c2ccc(C(=O)NC3CCN(Cc4ccccc4)CC3)cc2)cc1	i	i	90	i	nt	103	i
COc1ccc(-c2cc(-c3n[nH]c(=S)n3-c3cc(OC)ccc3OC)[nH]n2)cc1	i	i	24	i	i	i	i
CC1(C(=O)NCc2cccs2)Cc2c(-c3ccc4c(c3)OCO4)ccnc2O1 (centres undefined)	nt	nt	i	nt	nt	nt	nt
Cc1cc(NC(=O)/C=C/c2ccccc2)c(C(C)C)cc1O	i	i	19	i	i	23	i
COc1ccc(-c2cc(C(F)(F)F)nc(S(=O)(=O)CCCC(=O)Nc3cc(C)on3)n2)cc1OC	nt	nt	18	nt	i	19	i
O=C(NCCCl)NNc1c(Cl)cc(Cl)cc1Cl	i	i	26	i	i	13	i
COc1cc(NS(=O)(=O)c2ccc(F)cc2)c(OC)cc1NC(=O)C1CC1	nt	nt	nt	nt	i	nt	nt
Cn1nc(C(C)(C)C)cc1C(=O)NCc1ccc2c(c1)OCO2	i	i	105	48	i	108	i
CCCc1ccc(-c2ccc(-c3noc(-c4ccncc4)n3)cc2)nc1	i	i	i	i	i	nt	nt
O=C(NCc1ccccc1)c1cc[n+](CC(=O)c2cccs2)cc1	i	i	13	i	i	i	i
O=C(c1ccccc1F)N1CCN(c2ccc([N+](=O)[O-])c(NCC3CCCO3)c2)CC1 (centres undefined)	i	i	i	i	i	nt	nt
COc1ccc(CC(=O)OCc2cc3ccc(C)cc3[nH]c2=O)cc1	i	i	i	i	i	nt	nt
C/C(=N\NC(=O)c1ccc(O)cc1O)c1cccnc1	nt	nt	i	nt	i	nt	nt
Cn1c(SCC(=O)NC2CC2)nnc1-c1cccs1	i	i	14	i	i	i	i
O=[N+]([O-])c1ccccc1S(=O)(=O)N/C(=N/S(=O)(=O)c1ccccc1)c1ccccc1	i	i	i	i	nt	nt	nt
COc1cccc(Oc2nc(-c3ccncc3)nc3ccccc23)c1	i	i	i	i	i	nt	nt
Cc1ccc(-c2nc(C)c(C(=O)O)s2)cc1	i	i	i	i	i	nt	nt
SMILES	OX1R antag-1	OX1R antag-2	GalR3 antag	CHO parental Ca	GPR7 antagonist	GalR3 antag conf	CNG parental
CC(C)(C)NCC(O)Cn1cc(C=O)c2ccccc21 (centres undefined)	i	i	14	i	i	36	i
Cc1ccc(S(=O)(=O)N2Cc3ccccc3CC2C(=O)Nc2ccc3c(c2)OCO3)cc1 (centres undefined)	i	i	i	i	i	nt	nt
CCCCCCC[C@@H](C/C=C/CCC(=O)O)OC	i	i	i	i	nt	nt	nt
CCCn1c(Nc2cccc(OC)c2)nc2ccccc21	i	i	i	i	i	nt	nt
COc1ccccc1-c1cc(C(F)(F)F)nc(S(=O)(=O)CCCC(=O)Nc2cccnc2Cl)n1	nt	nt	22	nt	i	22	i
CC(C(C(=O)N1CCCCC1)N1CCCCC1)N1CCCCC1 (centres undefined)	nt	nt	i	nt	nt	nt	nt
CCC(=O)N1CCN(c2nc3ccccc3s2)CC1	i	i	i	i	i	nt	nt
CNc1ccccc1C(C)(C)c1cc(-c2ccc(F)cc2)no1	i	i	49	i	i	69	i
O=C1c2ccccc2C(=O)N1CCC#Cc1ccc2cc(CCO)oc(=O)c2c1	i	i	13	i	nt	i	i
Clc1ccc(COc2cccc(CNCc3ccncc3)c2)cc1	i	i	32	i	i	93	i
COc1ccc2oc(=O)c(C(=O)NC3CCCCCC3)cc2c1	i	i	i	i	i	nt	nt
Cc1ccc(-c2cnc(-c3ccccc3C(=O)O)o2)cc1	i	i	i	i	i	nt	nt
CN(CC(=O)Nc1cccc(S(=O)(=O)N(C)C)c1)Cc1ccccc1	i	i	i	i	i	nt	nt
CN(Cc1cccc(F)c1)C(=O)c1ccccc1Sc1ccccc1C#N	i	i	i	i	i	nt	nt
CCC(=O)c1ccc(OCc2ccc(C(=O)c3ccccc3)cc2)cc1	i	i	37	65	i	88	i
CN(c1ccc(C(=O)Nc2ccc(S(=O)(=O)N3CCCC3)cc2)cc1)S(C)(=O)=O	i	i	94	i	i	95	i
O=C(CCn1c(=O)sc2ccccc21)NC1CCCCC1	i	i	i	i	i	nt	nt
COc1ccc(NS(=O)(=O)c2ccc(N3CCOCC3)c(N)c2)cc1	i	i	84	i	nt	83	i
Cc1cccc(C)c1NC(=O)CN1C(=O)NC(C)(C2CC2)C1=O (centres undefined)	i	i	i	i	nt	nt	nt
O=C(NC1CCN(Cc2ccccc2)CC1)c1ccc2c(c1)[nH]c(=O)n2Cc1ccc(F)cc1	i	i	55	i	i	59	i
Cn1c(=O)c2c(nc(NCCCN3CCOCC3)n2Cc2ccc(Cl)cc2)n(C)c1=O	i	i	14	i	i	15	i
COc1ccc(S(=O)(=O)N2CCCCCC2)cc1C(=O)Nc1ccc(C(=O)N(C)C)cc1	nt	nt	15	nt	nt	i	i
COc1ccc(C(=O)CSc2nnc(Cn3cnc4ccccc43)o2)cc1	i	i	95	38	i	111	i
